Test results published in ChEMBL document CHEMBL2424651, “Synthesis and antiproliferative activity of new cytotoxic tri- and tetraazabenzo[3,2-a]fluorene-5,6-dione derivatives” (Bioorg Med Chem Lett, 2013).

Experiments:
[1] = tested on: SK-OV-3; experiment: Cytotoxicity against human SKOV3 cells after 48 hrs by resazurin dye assay; format: functional, cell-based; details: SK-OV-3, 48 h
Outline: (§1)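 Cells were seeded in the supplier-recommended growth medium and grown 24 h at 37 °C/5% CO2, with density set per line to give a linear signal. Compound exposure was 48 h in total. Resazurin (0.2 mg/mL in DPBS) was added for the final 3 h, and fluorescence was read at 590 nm. Data were expressed as % efficacy against non-treated cells and cell-free blanks on each plate. EC50 came from non-linear regression.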

[2] = Cytotoxicity against human KB/HeLa cells after 48 hrs by resazurin dye assay; format: functional, cell-based; outline: as §1
[3] = tested on: NCI-H460; experiment: Cytotoxicity against human NCI-H460 cells after 48 hrs by resazurin dye assay; format: functional, cell-based; details: NCI-H460, 48 h; outline: as §1
[4] = tested on: SK-OV-3; experiment: Cytotoxicity against human SKOV3 cells at 31.6 uM after 48 hrs by resazurin dye assay; format: functional; details: SK-OV-3, 48 h

## O=C1C(=O)c2c(nc3ccc(Cl)cn23)-c2ccncc21
[1]
  EC50: 0.525 µM
[2]
  EC50: 0.394 µM
[3]
  EC50: 0.342 µM

## CN(C)CCO/N=C1\C(=O)c2c(nc3ccccn23)-c2cnccc21
[1]
  EC50: 2.93 µM
[2]
  EC50: 6.15 µM
[3]
  EC50: 2.67 µM

## CN(C)CCO/N=C1\C(=O)c2c(nc3ccccn23)-c2ccncc21
[1]
  EC50: 0.931 µM
[2]
  EC50: 0.406 µM
[3]
  EC50: 0.414 µM

## O=C1C(=O)c2c(nc3ccccn23)-c2ccncc21
[1]
  EC50: 0.498 µM
[2]
  EC50: 0.244 µM
[3]
  EC50: 0.242 µM

## COc1cccc2c1C(=O)c1c(O)c3c(c(O)c1C2=O)C[C@@](O)(C(=O)CO)C[C@@H]3O[C@H]1C[C@H](N)[C@H](O)[C@H](C)O1 [DOXORUBICIN]
[1]
  EC50: 0.29 µM
[2]
  EC50: 0.25 µM
[3]
  EC50: 0.04 µM

## O=C1/C(=N\OCCO)c2ccncc2-c2nc3ccccn3c21
[1]
  EC50: 14.7 µM
[2]
  EC50: 4.35 µM
[3]
  EC50: 3.88 µM

## O=C1c2c(O)ccc(O)c2C(=O)c2c(NCCNCCO)ccc(NCCNCCO)c21 [MITOXANTRONE]
[2]
  EC50: 0.42 µM
[3]
  EC50: 0.03 µM

## O=C1C(=O)c2c(nc3ccccn23)-c2ncncc21
[1]
  EC50: 0.283 µM
[2]
  EC50: 0.145 µM
[3]
  EC50: 0.337 µM

## O=C1/C(=N\OCCO)c2cnccc2-c2nc3ccccn3c21
[1]
  EC50: 2.06 µM
[2]
  EC50: 0.532 µM
[3]
  EC50: 0.521 µM

## O=C1C(=O)c2c(nc3ccccn23)-c2cnccc21
[1]
  EC50: 1.22 µM
[2]
  EC50: 0.917 µM
[3]
  EC50: 0.62 µM

## CN(C)CCN(C)c1cc2c(cn1)C(=O)C(=O)c1c-2nc2ccc(Cl)cn12
[4]
  inhibition at 31.6 µM: < 30%
[2]
  EC50: 2.8 µM
[3]
  EC50: 2.14 µM
